Assay results from ChEMBL document CHEMBL4219118, “Cathepsin B inhibitors: Further exploration of the nitroxoline core” (Bioorg Med Chem Lett, 2018).
Active and inactive are the calls of the source. The calls are words filed in the database; no cut-off is given here.

Experiments:
Cathepsin B [1] = target: T1, Cathepsin B (Homo sapiens, UniProt P07858); assay: Non-competitive inhibition of recombinant human cathepsin B exopeptidase activity assessed as inhibitory constant for enzyme-inhibitor complex using Abz-Gly-Ile-Val-Arg-Ala-Lys(Dnp)-OH as substrate in presence of pH 5 acetate buffer by fluorescence assay
Cathepsin B [2] = target: T1, Cathepsin B; assay: Competitive inhibition of recombinant human cathepsin B endopeptidase activity assessed as inhibitory constant for enzyme-inhibitor complex using Z-Arg-Arg-AMC as substrate in presence of pH 6 phosphate buffer by fluorescence assay
Cathepsin B [3] = target: T1, Cathepsin B; assay: Competitive inhibition of recombinant human cathepsin B endopeptidase activity assessed as inhibitory constant for enzyme-inhibitor complex using Z-Arg-Arg-AMC as substrate in presence of pH 4.5 acetate buffer by fluorescence assay; settings: read-out: Ki
How it was run: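 Recombinant cathepsin B endopeptidase activity assayed with the small substrate Z-Arg-Arg-AMC at pH 4.5. Acidic conditions chosen to shift the enzyme toward the closed (exopeptidase) conformation. Ki reported.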

Cathepsin B [4] = target: T1, Cathepsin B; assay: Non-competitive inhibition of recombinant human cathepsin B exopeptidase activity assessed as inhibitory constant for enzyme-substrate-inhibitor complex using Abz-Gly-Ile-Val-Arg-Ala-Lys(Dnp)-OH as substrate in presence of pH 5 acetate buffer by fluorescence assay
Cathepsin B [5] = target: T1, Cathepsin B; assay: Competitive inhibition of recombinant human cathepsin B exopeptidase activity assessed as inhibitory constant for enzyme-inhibitor complex using Abz-Gly-Ile-Val-Arg-Ala-Lys(Dnp)-OH as substrate in presence of pH 5 acetate buffer by fluorescence assay
Cathepsin B [6] = target: T1, Cathepsin B; assay: Non-competitive inhibition of recombinant human cathepsin B endopeptidase activity assessed as inhibitory constant for enzyme-inhibitor complex using Z-Arg-Arg-AMC as substrate in presence of pH 6 phosphate buffer by fluorescence assay
Cathepsin B [7] = target: T1, Cathepsin B; assay: Non-competitive inhibition of recombinant human cathepsin B endopeptidase activity assessed as inhibitory constant for enzyme-substrate-inhibitor complex using Z-Arg-Arg-AMC as substrate in presence of pH 6 phosphate buffer by fluorescence assay
MCF-10A-neoT [8] = assay: Antiinvasive activity against human MCF10AneoT cells at 1.25 uM incubated for 1 hr measured every 15 mins for 72 hrs by real time xCELLigence assay relative to control; assay type: functional
How it was run: (§1)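 MCF-10A neoT cells (3 × 10⁴) seeded on Matrigel-coated (1 mg/mL) upper compartments of CIM-plates. Compound or DMSO (0.05%) added to growth medium in both upper and lower compartments. Invasion followed by impedance (cell index) for 72 h. Slopes (1/h) between 4 and 14 h converted to percentage invasion versus DMSO. Means of n = 2, each run in triplicate.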

Cathepsin B [9] = target: T1, Cathepsin B; assay: Uncompetitive inhibition of recombinant human cathepsin B exopeptidase activity assessed as inhibitory constant for enzyme-substrate-inhibitor complex using Abz-Gly-Ile-Val-Arg-Ala-Lys(Dnp)-OH as substrate in presence of pH 5 acetate buffer by fluorescence assay
Cathepsin B [10] = target: T1, Cathepsin B; assay: (§2) Inhibition of cathepsin B in human MCF-10A neoT cells assessed as proteolysis of extracellular membrane by measuring decrease in intracellular degradation of DQ-collagen 4 at 12.5 uM incubated for 2 hrs followed by DQ-collagen addition measured for 2 hrs by propidium iodide staining based flow cytometry relative to control; assay type: cell-based
How it was run: (§3)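 MCF-10A neoT cells (6 × 10⁴) treated with compound or DMSO. Intracellular DQ-collagen IV degradation measured by flow cytometry, with unlabeled cells as background. Reduction expressed versus DMSO. Mean of n = 3, run in duplicate.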

Cathepsin B [11] = target: T1, Cathepsin B; assay: Inhibition of cathepsin B in human MCF-10A neoT cells assessed as proteolysis of extracellular membrane by measuring decrease in extracellular degradation of DQ-collagen 4 at 1.25 uM incubated for 6 hrs measured for 2 hrs by fluorescence based spectrofluorimetric assay relative to control; assay type: cell-based
How it was run: (§4)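 MCF-10A neoT cells (5 × 10⁴) incubated with DQ-collagen IV in the presence of compound or DMSO. Extracellular degradation product read by spectrofluorimetry. Mean of n = 3, six replicates per experiment.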

MCF-10A-neoT [12] = assay: Cytotoxicity against human MCF10AneoT cells assessed as decrease in cell viability after 72 hrs by MTS assay; assay type: cell-based
Pro-cathepsin H [13] = target: T2, Pro-cathepsin H (Homo sapiens, UniProt P09668); assay: Competitive inhibition of human liver cathepsin H assessed as inhibitory constant for enzyme-inhibitor complex using R-AMC as substrate in presence of pH 6 phosphate buffer by fluorescence assay
T2 sequence (P09668 whole entry): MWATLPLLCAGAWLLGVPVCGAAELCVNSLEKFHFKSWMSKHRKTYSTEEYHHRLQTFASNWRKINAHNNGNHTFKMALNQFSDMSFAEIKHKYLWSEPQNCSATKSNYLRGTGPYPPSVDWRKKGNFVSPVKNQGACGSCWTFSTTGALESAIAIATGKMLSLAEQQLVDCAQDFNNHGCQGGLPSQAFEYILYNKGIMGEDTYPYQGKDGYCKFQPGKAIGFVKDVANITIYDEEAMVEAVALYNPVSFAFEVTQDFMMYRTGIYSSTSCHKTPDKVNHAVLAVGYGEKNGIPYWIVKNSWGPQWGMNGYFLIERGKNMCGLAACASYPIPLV

Procathepsin L [14] = target: T3, Procathepsin L (Homo sapiens, UniProt P07711); assay: Competitive inhibition of recombinant human cathepsin L expressed in Escherichia coli assessed as inhibitory constant for enzyme-inhibitor complex using Z-FR-AMC as substrate in presence of pH 6 phosphate buffer by fluorescence assay
T3 sequence (P07711 whole entry): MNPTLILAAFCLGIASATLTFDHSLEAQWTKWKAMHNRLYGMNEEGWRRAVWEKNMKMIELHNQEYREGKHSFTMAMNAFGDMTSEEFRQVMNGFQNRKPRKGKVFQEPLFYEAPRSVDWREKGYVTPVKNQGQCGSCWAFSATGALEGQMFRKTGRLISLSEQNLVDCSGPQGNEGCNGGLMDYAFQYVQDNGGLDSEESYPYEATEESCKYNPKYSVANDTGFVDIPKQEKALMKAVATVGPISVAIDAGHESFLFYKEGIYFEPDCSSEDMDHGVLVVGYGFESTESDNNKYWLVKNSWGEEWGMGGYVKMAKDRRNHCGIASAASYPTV

Cathepsin B [15] = target: T1, Cathepsin B; assay: Inhibition of recombinant human cathepsin B endopeptidase activity assessed as inhibitory constant for enzyme-inhibitor complex using Z-Arg-Arg-AMC as substrate in presence of pH 6 phosphate buffer by fluorescence assay
U-87 MG [16] = assay: Growth inhibition of human U87MG tumor spheroids at 1.25 uM measured up to 3 days by light microscopy; assay type: functional, cell-based; settings: U-87MG ATCC
How it was run: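 U-87 MG multicellular spheroids formed by hanging drop and implanted in Matrigel with compound. Spheroid dimensions measured for up to three days and volume calculated. Means of n = 2.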

U-87 MG [17] = assay: Cytotoxicity against human U87MG cells assessed as decrease in cell viability after 72 hrs by MTS assay; assay type: cell-based; settings: u-87mg atcc
Cathepsin B [18] = target: T1, Cathepsin B; assay: Uncompetitive inhibition of recombinant human cathepsin B endopeptidase activity assessed as inhibitory constant for enzyme-substrate-inhibitor complex using Z-Arg-Arg-AMC as substrate in presence of pH 6 phosphate buffer by fluorescence assay
Cathepsin B [19] = target: T1, Cathepsin B; assay: Mixed inhibition of recombinant human cathepsin B exopeptidase activity assessed as inhibitory constant for enzyme-substrate-inhibitor complex using Abz-Gly-Ile-Val-Arg-Ala-Lys(Dnp)-OH as substrate in presence of pH 5 acetate buffer by fluorescence assay
Pro-cathepsin H [20] = target: T2, Pro-cathepsin H; assay: Uncompetitive inhibition of human liver cathepsin H assessed as inhibitory constant for enzyme-substrate-inhibitor complex using R-AMC as substrate in presence of pH 6 phosphate buffer by fluorescence assay
Cathepsin B [21] = target: T1, Cathepsin B; assay: as §2, with “50” for “12.5”; assay type: cell-based; how it was run: as §3
Cathepsin B [22] = target: T1, Cathepsin B; assay: Inhibition of cathepsin B in human MCF-10A neoT cells assessed as proteolysis of extracellular membrane by measuring decrease in extracellular degradation of DQ-collagen 4 at 5 uM incubated for 6 hrs measured for 2 hrs by fluorescence based spectrofluorimetric assay relative to control; assay type: cell-based; how it was run: as §4
MCF-10A-neoT [23] = assay: Antiinvasive activity against human MCF10AneoT cells at 5 uM incubated for 1 hr measured every 15 mins for 72 hrs by real time xCELLigence assay relative to control; assay type: functional; how it was run: as §1
Cathepsin B [24] = target: T1, Cathepsin B; assay: Mixed inhibition of recombinant human cathepsin B exopeptidase activity assessed as inhibitory constant for enzyme-inhibitor complex using Abz-Gly-Ile-Val-Arg-Ala-Lys(Dnp)-OH as substrate in presence of pH 5 acetate buffer by fluorescence assay
Procathepsin L [25] = target: T3, Procathepsin L; assay: Non-competitive inhibition of recombinant human cathepsin L expressed in Escherichia coli assessed as inhibitory constant for enzyme-inhibitor complex using Z-FR-AMC as substrate in presence of pH 6 phosphate buffer by fluorescence assay
Procathepsin L [26] = target: T3, Procathepsin L; assay: Non-competitive inhibition of recombinant human cathepsin L expressed in Escherichia coli assessed as inhibitory constant for enzyme-substrate-inhibitor complex using Z-FR-AMC as substrate in presence of pH 6 phosphate buffer by fluorescence assay

N#CCNC(=O)c1ccc([N+](=O)[O-])c2cccnc12
Ki (Cathepsin B [1]): 190 µM
Ki (Cathepsin B [2]): 240 µM
Ki (Cathepsin B [3]): 294 µM
Ki (Cathepsin B [4]): 190 µM

N#CC1(NC(=O)c2cc([N+](=O)[O-])ccc2O)CC1
Ki (Cathepsin B [5]): 247 µM
Ki (Cathepsin B [6]): 247 µM
Ki (Cathepsin B [7]): 128 µM

O=C(NCC1CCN(c2nc3ccccc3o2)CC1)c1cc([N+](=O)[O-])c2cccnc2c1O
Activity (MCF-10A-neoT [8]): 50%
Ki (Cathepsin B [9]): 13 µM
inhibition (Cathepsin B [10]): 35%
inhibition (Cathepsin B [11]): 45%
Activity (MCF-10A-neoT [12]): Non-Toxic
Ki (Pro-cathepsin H [13]): 108 µM
Ki (Procathepsin L [14]): 5 µM
Ki (Cathepsin B [15]): 8.2 µM
growth inhibition (GI) (U-87 MG [16]): Active
Ki (Cathepsin B [3]): 237 µM
Activity (U-87 MG [17]): Non-Toxic
Ki (Cathepsin B [18]): 8 µM

N#CCNC(=O)c1cc([N+](=O)[O-])c2cccnc2c1O
Ki (Cathepsin B [19]): 30 µM
Ki (Pro-cathepsin H [20]): 462 µM
inhibition (Cathepsin B [21]): 60%
inhibition (Cathepsin B [22]): Active
Activity (MCF-10A-neoT [23]): 20%
Activity (MCF-10A-neoT [12]): Non-Toxic
Ki (Cathepsin B [24]): 128 µM
Ki (Procathepsin L [25]): 155 µM
Ki (Procathepsin L [26]): 155 µM
Ki (Cathepsin B [3]): 206 µM
Activity (U-87 MG [17]): Non-Toxic
Ki (Cathepsin B [18]): 67 µM
